Source: ChEMBL document CHEMBL4813987, “Membrane active 7-thiazoxime quinolones as novel DNA binding agents to decrease the genes expression and exert potent anti-methicillin-resistant Staphylococcus aureus activity” (Eur J Med Chem, 2021)
Calls of active or inactive are those of the source. The rule behind the calls is not given here.

Tests used:
[1] = biological target: T1, DNA gyrase (Staphylococcus aureus) (UniProt P0A0K8+P20831); assay: Binding affinity to DNA gyrase in methicillin-resistant Staphylococcus aureus assessed as decrease in mecA gene expression after 3 hrs by RT-PCR method
Staphylococcus aureus [2] = assay: Antibacterial activity against Staphylococcus aureus ATCC 25923 assessed as reduction in microbial growth by two fold microdilution method; format: functional
DNA [3] = assay: Competitive binding affinity to methicillin-resistant Staphylococcus aureus DNA assessed as DNA intercalation by DAPI staining based assay; format: nucleic-acid assay
How it was run: (§1)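 Competitive displacement on MRSA DNA, recorded by fluorescence in 1.0 cm quartz cells. For the AO–DNA complex, emission at 537 nm followed with increasing compound concentration. For the DAPI–DNA complex, DAPI fluorescence followed with increasing compound concentration.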

Staphylococcus aureus [4] = assay: Antibacterial activity against methicillin-resistant Staphylococcus aureus assessed as reduction in bacterial growth at 20 to 140 ug/ml measured after 16 passages in presence of ciprofloxacin; format: functional, organism-based; details: dose 20-140 µg/ml
Klebsiella pneumoniae [5] = assay: Antibacterial activity against Klebsiella pneumonia assessed as reduction in microbial growth by two fold microdilution method; format: functional
DNA [6] = assay: Binding affinity to methicillin-resistant Staphylococcus aureus DNA assessed as conformational changes in DNA duplex by UV spectroscopy; format: nucleic-acid assay
How it was run: (§2)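 Genomic DNA isolated from MRSA titrated with the compound. UV absorption spectra recorded in 1.0 cm quartz cells, and the binding constant derived from an equation and plot of the spectral data.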

Staphylococcus aureus [7] = assay: Antibacterial activity against Staphylococcus aureus assessed as reduction in microbial growth by two fold microdilution method; format: functional
How it was run: (§3)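 MIC determined by the standard two-fold broth micro-dilution assay, with norfloxacin and ciprofloxacin as reference agents.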

Cell membrane [8] = assay: Induction of inner membrane permeabilization in methicillin-resistant Staphylococcus aureus by propidium iodide staining based fluorescence microscopic analysis
How it was run: (§4)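 MRSA treated at 1–4 × MIC and stained with propidium iodide and calcein-AM. Fluorescence intensity measured on a spectrofluorimeter. Dual-stain cells imaged by fluorescence microscopy, scoring red (PI) and green (calcein) cells.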

Staphylococcus aureus [9] = assay: Bactericidal activity against methicillin-resistant Staphylococcus aureus assessed as increase in sterilization rate at 2 ug/ml measured at 6 hrs by time kill assay; format: functional, organism-based; details: dose 2.0 µg/ml
How it was run: (§5)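 Time-kill kinetics: MRSA exposed to the compound at several concentrations, with ciprofloxacin as positive control. Sterilization rate followed over time up to 6 h.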

[10] = biological target: T1, DNA gyrase (Staphylococcus aureus); assay: Binding affinity to DNA gyrase in methicillin-resistant Staphylococcus aureus assessed as decrease in femB gene expression after 3 hrs by RT-PCR method
Cell membrane [11] = assay: Induction of membrane depolarization in methicillin-resistant Staphylococcus aureus at MIC by DiSC35 dye-based fluorescence assay; details: TDE = time-dependent effect
How it was run: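 Cytoplasmic membrane potential of MRSA probed with the fluorescent dye diSC35. Cells treated at MIC, and fluorescence intensity recorded over time against untreated cells.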

DNA [12] = assay: Binding affinity to methicillin-resistant Staphylococcus aureus DNA assessed as maximum absorbance peak at 260 nm by UV spectroscopy; format: nucleic-acid assay; how it was run: as §2
DNA [13] = assay: Competitive binding affinity to methicillin-resistant Staphylococcus aureus DNA assessed as DNA intercalation by AO staining based assay; format: nucleic-acid assay; how it was run: as §1
Erythrocyte = assay: Hemolytic activity in human RBC at 16 times MIC incubated for 4 hrs by microscopic analysis; format: ADME, cell-based
How it was run: (§6)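 Processed red blood cells incubated with various compound concentrations (multiples of MIC) for 4 h at 37 °C in PBS; 1% Triton X-100 as positive control, PBS blank, saline control; hemolysis rate determined and cell integrity inspected by microscopy.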

Cell membrane [14] = assay: Induction of inner membrane permeabilization in methicillin-resistant Staphylococcus aureus assessed as decrease in fluorescence intensity at 4 times MIC measured by calcein-AM dye based fluorescence analysis
Staphylococcus aureus [15] = assay: Antibacterial activity against methicillin-resistant Staphylococcus aureus assessed as reduction in bacterial growth at 20 to 140 ug/ml measured after 16 passages; format: functional, organism-based; details: dose 20-140 µg/ml
Escherichia coli [16] = assay: Antibacterial activity against Escherichia coli assessed as reduction in microbial growth by two fold microdilution method; format: functional
Escherichia coli [17] = assay: Antibacterial activity against Escherichia coli in presence of ciprofloxacin (reference value: 0.25 ug/ml); format: functional
Staphylococcus aureus [18] = assay: Synergistic antibacterial activity against methicillin-resistant Staphylococcus aureus assessed as fractional inhibitory concentration index in presence of ciprofloxacin; format: functional
How it was run: (§7)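 MIC of the test compound and of ciprofloxacin determined alone and in combination against each strain. FIC index = (MIC of A combined / MIC of A alone) + (MIC of B combined / MIC of B alone). FIC index ≤0.5 scored synergy, >0.5–2 additivity, >2 antagonism.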

Staphylococcus aureus [19] = assay: Antibacterial activity against Staphylococcus aureus ATCC 25923 in presence of ciprofloxacin (reference value: 0.25 ug/ml); format: functional; how it was run: as §7
Acinetobacter baumannii = assay: Antibacterial activity against Acinetobacter baumannii assessed as reduction in microbial growth by two fold microdilution method; format: functional
Klebsiella pneumoniae [20] = assay: Synergistic antibacterial activity against Klebsiella pneumonia assessed as fractional inhibitory concentration index in presence of ciprofloxacin; format: functional
DNA [21] = assay: Binding affinity to methicillin-resistant Staphylococcus aureus DNA assessed as compound-DNA complex formation by UV spectroscopy; format: nucleic-acid assay; how it was run: as §2
[22] = biological target: T1, DNA gyrase (Staphylococcus aureus); assay: Binding affinity to DNA gyrase in methicillin-resistant Staphylococcus aureus assessed as decrease in gyrB gene expression after 3 hrs by RT-PCR method
Cell membrane [23] = assay: Induction of inner membrane disruption in methicillin-resistant Staphylococcus aureus assessed as increase in red fluorescence intensity at 4 times MIC measured by calcein-AM dye based fluorescence analysis; how it was run: as §4
Staphylococcus aureus [24] = assay: Bactericidal activity against methicillin-resistant Staphylococcus aureus assessed as increase in sterilization rate at 4 ug/ml measured at 4 hrs by time kill assay; format: functional, organism-based; details: dose 4.0 µg/ml; how it was run: as §5
Pseudomonas aeruginosa [25] = assay: Antibacterial activity against Pseudomonas aeruginosa assessed as reduction in microbial growth by two fold microdilution method; format: functional
Staphylococcus aureus [26] = assay: Antibacterial activity against methicillin-resistant Staphylococcus aureus assessed as reduction in microbial growth by two fold microdilution method; format: functional; how it was run: as §3
Escherichia coli [27] = assay: Synergistic antibacterial activity against Escherichia coli assessed as fractional inhibitory concentration index in presence of ciprofloxacin; format: functional
Staphylococcus aureus [28] = assay: Antibacterial activity against methicillin-resistant Staphylococcus aureus in presence of ciprofloxacin (reference value: 0.25 ug/ml); format: functional; how it was run: as §7
Cell membrane [29] = assay: Induction of inner membrane disruption in methicillin-resistant Staphylococcus aureus assessed as decrease in green fluorescence intensity at 4 times MIC measured by calcein-AM dye based fluorescence analysis; how it was run: as §4
Pseudomonas aeruginosa [30] = assay: Antibacterial activity against Pseudomonas aeruginosa ATCC 27853 assessed as reduction in microbial growth by two fold microdilution method; format: functional
Staphylococcus aureus [31] = assay: Antibacterial activity against Staphylococcus aureus ATCC 29213 assessed as reduction in microbial growth by two fold microdilution method; format: functional
[32] = Hemolytic activity in human RBC at 64 times MIC incubated for 4 hrs by microscopic analysis relative to control; format: ADME, cell-based, Erythrocyte; details: red blood cells (erythrocytes), read-out: Activity; how it was run: as §6
Escherichia coli [33] = assay: Antibacterial activity against Escherichia coli ATCC 25922 assessed as reduction in microbial growth by two fold microdilution method; format: functional
Klebsiella pneumoniae [34] = assay: Antibacterial activity against Klebsiella pneumonia in presence of ciprofloxacin (reference value: 0.25 ug/ml); format: functional
Enterococcus faecalis = assay: Antibacterial activity against Enterococcus faecalis assessed as reduction in microbial growth by two fold microdilution method; format: functional
Staphylococcus aureus [35] = assay: Additive antibacterial activity against Staphylococcus aureus ATCC 25923 assessed as fractional inhibitory concentration index in presence of ciprofloxacin; format: functional
HEK-293T = assay: Cytotoxicity against human HEK293T cells assessed as increase in cell survival incubated for 24 hrs by MTT assay relative to control; format: cell-based
How it was run: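 LO2 hepatocytes and 293T cells exposed to compound for 24 h; viability by colorimetric MTT proliferation assay, expressed as survival rate versus untreated cells.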

[36] = Hemolytic activity in human RBC incubated for 4 hrs by microscopic analysis relative to control; format: ADME, cell-based, Erythrocyte; details: red blood cells (erythrocytes), read-out: Activity; how it was run: as §6

T1 sequence (P0A0K8 2-644 limits assumed): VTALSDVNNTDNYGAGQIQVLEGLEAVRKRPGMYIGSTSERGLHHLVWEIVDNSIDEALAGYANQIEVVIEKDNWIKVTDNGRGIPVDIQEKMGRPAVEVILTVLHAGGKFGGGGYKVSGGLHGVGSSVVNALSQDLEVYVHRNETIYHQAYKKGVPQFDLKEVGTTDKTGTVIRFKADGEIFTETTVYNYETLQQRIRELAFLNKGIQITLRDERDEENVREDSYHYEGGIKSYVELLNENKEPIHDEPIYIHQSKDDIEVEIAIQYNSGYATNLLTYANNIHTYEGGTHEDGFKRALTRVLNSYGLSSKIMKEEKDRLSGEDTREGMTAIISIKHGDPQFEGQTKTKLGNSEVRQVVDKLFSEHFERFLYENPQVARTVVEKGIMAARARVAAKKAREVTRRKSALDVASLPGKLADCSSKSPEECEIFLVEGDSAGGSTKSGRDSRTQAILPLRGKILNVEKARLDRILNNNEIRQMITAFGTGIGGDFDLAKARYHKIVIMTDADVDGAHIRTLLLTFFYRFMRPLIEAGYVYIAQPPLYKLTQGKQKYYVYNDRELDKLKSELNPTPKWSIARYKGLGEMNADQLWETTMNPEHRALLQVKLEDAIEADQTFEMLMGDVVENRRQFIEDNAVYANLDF
T1 sequence (P20831 whole entry partner): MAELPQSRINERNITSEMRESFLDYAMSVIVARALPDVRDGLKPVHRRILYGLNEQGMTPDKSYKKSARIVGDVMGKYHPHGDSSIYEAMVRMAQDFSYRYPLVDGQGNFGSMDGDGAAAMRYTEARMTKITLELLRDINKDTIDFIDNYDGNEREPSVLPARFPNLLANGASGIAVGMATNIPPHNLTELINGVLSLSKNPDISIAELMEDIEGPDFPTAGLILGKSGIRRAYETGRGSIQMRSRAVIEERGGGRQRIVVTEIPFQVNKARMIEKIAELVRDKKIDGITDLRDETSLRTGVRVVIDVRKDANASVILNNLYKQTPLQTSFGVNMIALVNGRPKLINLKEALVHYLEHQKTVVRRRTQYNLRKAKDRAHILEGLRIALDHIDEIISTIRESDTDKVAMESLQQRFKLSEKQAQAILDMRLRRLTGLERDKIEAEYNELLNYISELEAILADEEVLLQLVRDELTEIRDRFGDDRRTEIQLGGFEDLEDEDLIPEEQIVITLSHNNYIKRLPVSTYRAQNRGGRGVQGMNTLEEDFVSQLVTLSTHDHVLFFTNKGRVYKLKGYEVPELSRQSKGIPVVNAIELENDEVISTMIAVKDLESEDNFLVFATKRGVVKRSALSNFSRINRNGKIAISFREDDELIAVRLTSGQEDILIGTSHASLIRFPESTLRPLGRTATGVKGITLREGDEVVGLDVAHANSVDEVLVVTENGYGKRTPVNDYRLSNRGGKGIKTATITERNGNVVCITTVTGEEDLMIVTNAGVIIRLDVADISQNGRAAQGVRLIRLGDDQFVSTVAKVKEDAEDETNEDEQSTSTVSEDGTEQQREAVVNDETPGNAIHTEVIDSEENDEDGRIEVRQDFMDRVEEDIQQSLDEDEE

## COC(=O)CO/N=C(\CN1CCN(c2cc3c(cc2F)c(=O)c(C(=O)O)cn3C2CC2)CC1)c1nccs1
[1]
  Activity: inactive
Staphylococcus aureus [2]
  MIC: 0.25 µg/mL
DNA [3]
  Activity: Active
Staphylococcus aureus [4]
  Activity: inactive
Klebsiella pneumoniae [5]
  MIC: 0.25 µg/mL
DNA [6]
  Activity: Active
Staphylococcus aureus [7]
  MIC: 0.25 µg/mL
Cell membrane [8]
  Activity: Dose-Dependent Effect
Staphylococcus aureus [9]
  Activity: Active
[10]
  Activity: Active
Cell membrane [11]
  Activity: Tde
DNA [12]
  Activity: Active
DNA [13]
  Activity: Active
Erythrocyte
  Activity: Non-Toxic
Cell membrane [14]
  Activity: Active
Staphylococcus aureus [15]
  Activity: Active
Escherichia coli [16]
  MIC: 1 µg/mL
Escherichia coli [17]
  MIC: 0.0625 µg/mL
Staphylococcus aureus [18]
  FIC: 0.5
Staphylococcus aureus [19]
  MIC: 0.25 µg/mL
Acinetobacter baumannii
  MIC: 0.25 µg/mL
Klebsiella pneumoniae [20]
  FIC: 0.3125
DNA [21]
  Activity: Active
[22]
  Activity: Active
Cell membrane [23]
  Activity: Active
Staphylococcus aureus [24]
  Activity: Active
Pseudomonas aeruginosa [25]
  MIC: 0.25 µg/mL
Staphylococcus aureus [26]
  MIC: 0.25 µg/mL
Escherichia coli [27]
  FIC: 0.3125
Staphylococcus aureus [28]
  MIC: 0.125 µg/mL
Cell membrane [29]
  Activity: Active
Pseudomonas aeruginosa [30]
  MIC: 0.25 µg/mL
Staphylococcus aureus [31]
  MIC: 0.25 µg/mL
[32]
  hemolysis at 4 h, 64 times MIC: < 5%
Escherichia coli [33]
  MIC: 0.25 µg/mL
Klebsiella pneumoniae [34]
  MIC: 0.0625 µg/mL
Enterococcus faecalis
  MIC: 0.25 µg/mL
Staphylococcus aureus [35]
  FIC: 1.5
HEK-293T
  Activity: > 90%
[36]
  hemolysis at 4 h: < 3%
